High-throughput results from PubChem.
An excerpt weighted towards active compounds, which were near 1.8% of everything screened.
Jurkat NFkB inh = lowers PMA/ionomycin-induced NF-kB signal in Jurkat cells | inhibition, % at 4 µM | actives 0.53% (n = 330,000) | PMA/ionomycin-induced NF-kB luciferase reporter, luminescence | AID 435003; in the data active = inhibition above about 50%
697 NFkB inh = lowers PMA/ionomycin-induced NF-kB signal in 697 B cells | 697 B-cell NF-kB luciferase reporter, 16 h | actives 0.33% (n = 330,000) | inhibition, % at 4 µM; in the data active = inhibition above about 35%
GalR3 antagonist = human GalR3 antagonism. actives 0.44% (n = 360,000). inhibition, % at 3 µM. O60755. HEK293 GalR3-CNG cAMP membrane potential fluorescence; galR3 body fused to GalR1 C-terminus;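 active = inhibition above the screen-wide average plus 3 SD, cut at about 13% in these data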;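 note: forskolin and galanin both at EC90 stimulate the cells; cAMP rise reported by CNG channel membrane potential dye signal; 0% = forskolin plus galanin with DMSO and 100% = forskolin alone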
Gli-Sufu block = antagonists of Gli-Sufu signaling; Sufu-KO-LIGHT fibroblasts, Gli luciferase reporter luminescence; inhibition, % at 5 µM; actives 0.74% (n = 340,000); AID 588413;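 active = inhibition above about 55%, limit read from the data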;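 note: 0% = DMSO-treated cells and 100% = wells with medium but no cells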
NR2E3 ag-1 = activates human photoreceptor nuclear receptor NR2E3. actives 0.12% (n = 320,000). Q9Y5X4. AID 2300. inhibition of corepressor binding, % at 4.78 µM. GST-NR2E3/biotin-RetCOR TR-FRET, 1536-well;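 active = percent inhibition above the cutoff of mean plus 3 SD of all tested compounds, set per screening campaign, cut at about 20% in these data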;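 note: 0% = DMSO wells and 100% = biotin wells as full block of FRET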
Target sequence (Q9Y5X4 whole entry, looked up): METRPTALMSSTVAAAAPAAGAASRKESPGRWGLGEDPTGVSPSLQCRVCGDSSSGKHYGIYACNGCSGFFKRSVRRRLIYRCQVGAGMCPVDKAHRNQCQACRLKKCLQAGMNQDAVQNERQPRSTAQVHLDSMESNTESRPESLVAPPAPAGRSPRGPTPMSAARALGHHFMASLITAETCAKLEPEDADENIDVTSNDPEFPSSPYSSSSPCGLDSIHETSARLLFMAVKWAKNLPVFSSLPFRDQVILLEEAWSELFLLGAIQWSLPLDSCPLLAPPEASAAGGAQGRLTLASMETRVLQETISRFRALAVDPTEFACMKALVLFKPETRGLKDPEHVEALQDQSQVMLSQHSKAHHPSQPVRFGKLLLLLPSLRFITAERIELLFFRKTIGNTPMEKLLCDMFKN
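Material: NR2E3–RetCOR corepressor complex / Incubation: Compound–protein incubation for 5 h at 4 °C / Dosing: compound at 4.8 µM, single dose / Detection: time-resolved FRET / Benchmarks: high control biotin, low control 0.6% DMSO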
NR2E3 ag-2 = activates human NR2E3 receptor | AID 602229 | CHO-S Gal4-NCOR/VP16-NR2E3 two-hybrid, luciferase | actives 0.35% (n = 360,000) | inhibition of corepressor binding, % at 3.98 µM | Q9Y5X4;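 active = inhibition above the mean of all tested compounds plus 3 SD, cut at about 70% in these data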;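 note: 0% = DMSO with NR2E3 transfected cells and 100% = cells lacking NR2E3 construct; higher means lower luciferase signal from less NR2E3 corepressor binding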
NR2E3 ag conf = NR2E3 agonism confirmed in two-hybrid assay; shares compounds with NR2E3 ag-2; CHO-S mammalian two-hybrid NR2E3-NCOR, luciferase luminescence; inhibition, % at 3.98 µM; actives 51% (n = 2,300); AID 624378;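 active = average inhibition above a cutoff equal to the mean inhibition of all tested compounds plus one SD, cut at about 70% in these data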;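 note: 0% = DMSO in NR2E3 cells and 100% = DMSO in cells lacking NR2E3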
GAL4-VP16 luc = GAL4-VP16 reporter inhibition in NR2E3 agonist counterscreen. shares compounds with NR2E3 ag-2. CHO-S GAL4-VP16 luciferase reporter, luminescence. inhibition, % at 3.98 µM. actives 29% (n = 2,300). AID 624379;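 active = mean inhibition above a cutoff equal to the average over all tested compounds plus one standard deviation, cut at about 70% in these data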;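 note: luciferase from a UAS reporter driven by GAL4-VP16 transactivation; 0% = DMSO with VP16-transfected cells and 100% = DMSO with cells lacking VP16; higher means less reporter light so more repression of VP16 activity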
Numbers without * were called inactive; · = no result given.

SMILES	Jurkat NFkB inh	697 NFkB inh	GalR3 antagonist	Gli-Sufu block	NR2E3 ag-1	NR2E3 ag-2	NR2E3 ag conf	GAL4-VP16 luc
COc1cccc(C(=O)Nc2cc(C)on2)c1	·	·	-3	·	·	-75	·	·
COc1cccc(OCc2cc(C(=O)N3CCC(c4ccncc4)CC3)no2)c1	33	-28	-2	-18	0	85*	89*	80*
O=C(NC1CCCCC1)c1nn2c(C(F)(F)F)cc(-c3ccco3)nc2c1Br	3	6	4	17	-2	-11	·	·
COc1ccc(CNS(=O)(=O)c2ccc(-c3cc(C)no3)cc2)cc1	-9	-36	-11	-11	5	51	31	34
CC(C)C[C@H]1COc2cc(Br)ccc2S(=O)(=O)N1Cc1cccc(Cl)c1	·	·	-4	·	·	·	·	·
COC(=O)N1C[C@H](OCCCOCc2ccccc2)[C@H]2C[C@@H]1c1ccccc1O2	·	·	-1	·	·	·	·	·
CCSc1ccc(-c2ccc(C)cc2)nn1	·	·	-3	-116	·	-109	·	·
COC(=O)c1cc2c(c3c4cc(OC)ccc4n(S(=O)(=O)c4ccccc4)c13)C(=O)N(C)C2	·	·	-6	·	·	·	·	·
C[C@@H]1CN([C@@H](C)CO)C(=O)CCCn2cc(nn2)CO[C@H]1CN(C)C(=O)Nc1ccc2c(c1)OCCO2	·	·	-2	·	·	·	·	·
CCOC(=O)c1c(C)[nH]c(C(=O)OCC(=O)Nc2sccc2C(N)=O)c1C	13	-46	-2	51	6	54	44	35
COc1ccc(/C=C2\SC(=S)N(CCC(=O)NCCc3ccc(O)cc3)C2=O)cc1	12	18	5	4	-2	1	·	·
CC(C)OC(=O)CSc1nnc(CNc2ccc(Cl)cc2)n1Cc1ccccc1	7	-23	-7	5	2	73*	42	63
C#Cc1cccc(Nc2nc(NCc3ccccc3OC)nc3ccsc23)c1	·	·	-7	·	·	68	92*	75*
CCCOc1ccc(Cn2cnc3ccccc32)cc1	42	-21	-5	26	-4	56	78*	59
Cc1ccccc1C(=O)N1CCN(c2ccc(NC(=S)NC(=O)c3cccs3)cc2)CC1	12	-36	-4	-15	6	62	63	35
COC(=O)[C@]12C[C@H](CC(=O)NCCC(C)C)C(=O)N(Cc3ccccc3)C1=C[C@H](C(C)(C)C)O[C@@H]2C	·	·	-3	·	·	·	·	·
COc1cc(C)c(NC(=O)COc2cccc3c2OC(C)(C)C3)cc1OC	-7	5	·	15	-4	62	10	41
CCOC(=O)C1=CC[C@@H](c2ccccc2)C(C#N)(C#N)[C@H]1/C=C/c1ccccc1	·	·	-4	·	·	·	·	·
Brc1ccc(CN2CCN(c3ncc(Cc4ccccc4)cn3)CC2)cc1	·	·	-9	·	·	·	·	·
Cc1cc(-c2cc(NC(=O)Cc3c[nH]c4ccccc34)ccc2Nc2cccnc2)ccc1F	·	·	-7	·	·	·	·	·
Cc1nn(-c2nc3ccccc3[nH]2)c(=O)c2ccccc12	·	·	-1	79*	3	53	65	25
Cc1nc2ccccc2c2oc(C(=O)NCc3ccccn3)cc12	9	16	-7	8	3	-15	·	·
CC(C)N1CCc2c(sc(NC(=O)c3ccc([N+](=O)[O-])o3)c2C(N)=O)C1	39	-8	-3	·	2	48	84*	50
O=C(Nc1ccc2c(c1)OCO2)Nc1ccc2c(c1)OCO2	-104	-113	1	-80	-1	-81	·	·
Cc1cc(=O)[nH]c(SCC(=O)Nc2ccc3c(c2)CCC3)c1C#N	-7	10	-1	1	0	55	39	41
SMILES	Jurkat NFkB inh	697 NFkB inh	GalR3 antagonist	Gli-Sufu block	NR2E3 ag-1	NR2E3 ag-2	NR2E3 ag conf	GAL4-VP16 luc
COC(=O)[C@]12C[C@H](CC(=O)NCCC(C)C)C(=O)N(CCC3=CCCCC3)C1=C[C@H](COCc1ccccc1)O[C@@H]2C	·	·	-9	·	·	·	·	·
COc1ccc(C)cc1NC(=O)NC1CC(=O)N(c2ccc3c(c2)OCCO3)C1 (stereo not drawn)	·	·	-6	·	·	72*	78*	11
COCCNC(=O)c1csc2c1CCCC2	-4	7	-1	-2	-2	-23	·	·
COCc1nnc(NC(=O)c2ccc(S(=O)(=O)N(CC(C)C)CC(C)C)cc2)o1	-4	15	1	-10	-1	77*	89*	28
Cc1ccccc1-c1ccc2c(c1)[C@@H]1C[C@H]3[C@@H](CN1CC2)[C@H](C)OC(c1ccccc1)N3C (stereo partly drawn)	·	·	-5	·	·	·	·	·
c1ccc(CNc2nc(NCCOc3ccccc3)c3sccc3n2)cc1	·	·	-7	·	·	45	·	·
CCC(C)Oc1cc(-c2ccnc(Nc3cccc(Cl)c3)n2)ccn1 (stereo not drawn)	27	-54	-12	-8	1	57	94*	41
Cc1[nH]n2c(=O)cc(-c3ccc([N+](=O)[O-])cc3)nc2c1-c1ccccc1	5	3	-1	6	-1	97*	99*	58
O=C(CSc1nnnn1-c1ccccc1)Nc1nsc(-c2ccccc2)n1	-4	0	-7	-1	3	-1	·	·
CCC(=O)NC(c1cccs1)c1cc([N+](=O)[O-])c2cccnc2c1O (stereo not drawn)	22	-77	-3	-2	0	63	94*	51
CC(=O)Nc1cccc(NC(=O)c2cc(-c3cccnc3)nc3ccc(Cl)cc23)c1	3	9	-3	2	3	0	·	·
COCc1cc(N2CCNC[C@@H]2C)ccc1N1CCN(Cc2ccccc2)[C@@H](C)C1	·	·	-8	·	·	·	·	·
O=C1N[C@H](Cc2ccccc2)COC(=O)[C@H](Cc2ccc(F)cc2)C/C=C\C[C@H]1CC(=O)N(CCO)Cc1ccccc1	-8	7	-11	23	·	62	63	16
Cc1cc(C(=O)NNc2ccc(Cl)cc2)no1	32	19	-5	0	1	64	34	6
CN1CCN(C(=O)c2cccc(-c3cnc4cnc(-c5ccccc5Oc5ccccc5)cn34)c2)CC1	·	·	-10	·	·	49	70*	20
CC1CC(C)CN(C(=O)C2CCN(C(=O)Nc3ccccc3)CC2)C1 (stereo not drawn)	11	25	0	-7	-3	-16	·	·
